TAAR1 agonist – agonists of human TAAR1; CHO RD-HGA16 TAAR1, Fluo-8 calcium fluorescence; vehicle wells 0%, saturating PEA agonist 100%; activation, % at 3 µM; actives 0.99% (n = 360,000);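 active means activation above the mean activation of all test compounds in the run plus 3 SD, cut at about 38% in these data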
Target sequence (Q96RJ0 whole entry, looked up): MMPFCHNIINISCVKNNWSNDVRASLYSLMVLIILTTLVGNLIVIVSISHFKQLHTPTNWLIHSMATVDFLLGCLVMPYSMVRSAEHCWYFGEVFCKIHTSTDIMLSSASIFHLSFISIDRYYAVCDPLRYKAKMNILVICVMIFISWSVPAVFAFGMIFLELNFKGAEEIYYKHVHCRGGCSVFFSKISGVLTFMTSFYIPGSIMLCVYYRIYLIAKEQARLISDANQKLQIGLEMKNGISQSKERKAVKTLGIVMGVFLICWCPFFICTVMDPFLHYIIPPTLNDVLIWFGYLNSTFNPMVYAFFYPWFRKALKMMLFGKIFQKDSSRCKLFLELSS
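Test system: RD-HGA16 (CHO) cells co-expressing Gα16 and hTAAR1 | Doses: Single dose, 3 µM | Schedule: 17-24 h seeding, 75 min 37 °C dye, 30 min RT | Evaluation: % activation from peak over basal fluorescence ratio, DMSO-to-PEA scaled | Technique: Kinetic Fluo-8 calcium fluorescence | Benchmarks: Low control DMSO, high control PEA (EC100)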
TAAR1 antagonist – antagonists of human TAAR1. Q96RJ0. CHO RD-HGA16 TAAR1, Fluo-8 calcium fluorescence, antagonist. inhibition, % at 3 µM. actives 1.5% (n = 360,000);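 active means inhibition above a per-plate cutoff, the mean inhibition of test compounds on that plate plus 3 SD, cut at about 49% in these data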;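 further: 0% = DMSO plus EC80 beta-PEA response and 100% = DMSO alone without agonist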
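Assay system: CHO-derived RD-HGA16 cells stably expressing human TAAR1 plus Gα16. Timing: 140 s kinetic read after compound, 140 s after agonist. Technique: kinetic Fluo-8 calcium fluorescence measurement. Measure: % inhibition of agonist calcium response.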
core dimer inh – HCV core protein dimerization inhibition. AID 1899. TR-FRET GST/Flag-core106 dimerization, 1536-well. actives 0.33% (n = 300,000). inhibition, % at 5 µM;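 active means inhibition above the mean of all tested compounds plus 3 SD, set per screening campaign, cut at about 45% in these data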
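assay system = GST-tagged and Flag-tagged HCV core protein residues 1-106 | controls = unlabelled core106 and no-GST-core106 wells | incubation = compound-protein-antibody incubation 4 h at 22.5 °C | probe or stimulus = Eu donor and XL665 acceptor anti-tag antibodies | read-out = % inhibition based on acceptor/donor emission ratio | signal = TR-FRET 671 and 617 nm emission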
NS3 helicase inh – HCV NS3 helicase inhibition. inhibition, % at 10.9 µM. actives 0.56% (n = 290,000). NS3 helicase DNA unwinding, Cy5 molecular beacon fluorescence;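 active means inhibition above the mean of all tested compounds plus 3 SD, set per campaign, cut at about 35% in these data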;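 further: 0% = DMSO wells and 100% = thioflavine S control wells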
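Assay system – hepatitis C virus NS3 helicase domain fragment enzyme · Buffer or medium – MOPS pH 6.5, MgCl2, DTT, Tween20, BSA · Reagent – Cy5/quencher beacon DNA duplex and ATP to start · Compound – single 10.9 µM dose · Timing – 1 h at 25 °C · Technique – Cy5 beacon fluorescence read at start and 1 h · Measure – % inhibition of unwinding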
rCAG RNA binder – molecules binding r(CAG) RNA repeats; r(CAG) RNA repeat, TO-PRO-1 dye displacement fluorescence; inhibition, % at 3 µM; actives 1.3% (n = 370,000);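 active means inhibition above the plate cutoff, the mean of all test compounds on that plate plus 3 SD, cut at about 35% in these data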;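 further: 0% = DMSO alone and 100% = 100 µM mitoxantrone as full dye displacement; higher means more dye released from RNA so lower well fluorescence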
TAAR1 nonsel count – nonselective antagonism, TAAR1 counter-screen; actives 77% (n = 2,400); inhibition, % at 3 µM; counterscreen cell line, calcium fluorescence, antagonist mode; shares compounds with TAAR1 antagonist; in the data active means inhibition above about 22%;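 further: CHO-Ga16 host cells stimulated with ATP at an EC80 level; 0% = agonist EC80 plus vehicle and 100% = vehicle without agonist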
TAAR1 antag conf – confirmation of human TAAR1 antagonists; shares compounds with TAAR1 antagonist; TAAR1-expressing cells, fluorescence antagonist read-out; inhibition, % at 3 µM; actives 40% (n = 2,400); in the data active means inhibition above about 49%;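 further: CHO-Ga16 host cells challenged with agonist PEA near its EC80; 0% = agonist at EC80 plus vehicle and 100% = vehicle with no agonist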
Ga16 ag counter – counter-screen for TAAR1 antagonists: nonselective Ga16 agonists | shares compounds with TAAR1 antagonist | Ga16-expressing cells, calcium fluorescence, agonist counterscreen | activation, % at 3 µM | actives 18% (n = 2,400); in the data active means activation above about 12%;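 further: 0% = vehicle wells and 100% = saturating stimulus response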
TAAR1 ag counter – activates human TAAR1 in antagonist counter-screen. activation, % at 3 µM. hTAAR1 cell line, fluorescence activation, agonist mode. AID 651955. actives 2% (n = 2,400). shares compounds with TAAR1 antagonist; in the data active means activation above about 37%;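 further: CHO cells stably expressing TAAR1 with calcium dye readout; 0% = DMSO vehicle and 100% = full agonist response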
Numbers without * were called inactive. Sampled rows, rich in hits. Any-hit rate of the full collection: about 3.7%.

Results for CCOC(=O)C1=C(C)N=c2s/c(=C\c3cccc(OCC(=O)O)c3)c(=O)n2C1c1ccccc1OC (configuration not stated) ?
TAAR1 agonist: -0.4; TAAR1 antagonist: 4.4; core dimer inh: -3.8; NS3 helicase inh: -8.9; rCAG RNA binder: 10.3

Results for COc1ccc2sc(-c3ccc(S(C)(=O)=O)cc3)c(C(=O)NCCCN3CCCC3=O)c2c1 ?
TAAR1 agonist: 14.8; TAAR1 antagonist: 49.0*; rCAG RNA binder: 0.2; TAAR1 nonsel count: 31.5*; TAAR1 antag conf: 42.9; Ga16 ag counter: 7.4; TAAR1 ag counter: 5.8

Results for CC1C=CC=CCCC=CC=CC=CC=CC(OC2O[C@H](C)[C@@H](O)[C@H](N)[C@@H]2O)CC(O)C(C(=O)O)C(O)CC(=O)CC(O)C(O)CCC(O)CC(O)CC(O)CC(=O)OC(C)C(C)C1O (some centres not stated) ?
rCAG RNA binder: 31.3

How did O=C(CSc1nnc(-c2ccc(Cl)cc2)n1-c1ccc(Cl)cc1)N/N=C/c1ccco1 do in these assays?
TAAR1 agonist: 13.4; TAAR1 antagonist: 78.0*; core dimer inh: 12.1; NS3 helicase inh: -3.7; rCAG RNA binder: -1.1; TAAR1 nonsel count: 27.4*; TAAR1 antag conf: 54.4*; Ga16 ag counter: 8.4; TAAR1 ag counter: 5.8

How did CC1Nc2ncnc(N3CCN(c4ccccc4)CC3)c2N(Cc2ccc(Br)cc2)C1=O (configuration not stated) do in these assays?
TAAR1 agonist: 29.2; TAAR1 antagonist: 57.2*; core dimer inh: 4.9; rCAG RNA binder: -4.7; TAAR1 nonsel count: 17.8; TAAR1 antag conf: 35.7; Ga16 ag counter: 7.5; TAAR1 ag counter: 7.0

Results for Cn1cccc1C(=O)N1CCN(S(=O)(=O)c2ccc([N+](=O)[O-])cc2)CC1 ?
rCAG RNA binder: 3.1

How did CCN(CC)S(=O)(=O)c1ccc(Cl)c(NC(=S)NC(=O)C2CCCC2)c1 do in these assays?
TAAR1 agonist: 11.1; TAAR1 antagonist: 37.6; rCAG RNA binder: 4.9

What do the screens show for `CC1=C(CC[C@@H](C)CO)OC2CC3C4CCC5CC(O)CCC5(C)C4CC(=O)C3(C)C12` (some centres not stated)?
TAAR1 agonist: 16.8; TAAR1 antagonist: 76.4*; core dimer inh: 0.2; rCAG RNA binder: -3.2; TAAR1 nonsel count: 29.4*; TAAR1 antag conf: 52.4*; Ga16 ag counter: 11.0; TAAR1 ag counter: 18.7

Results for COc1cccc(C2C(C(=O)OC(C)C)=C(C)N=c3s/c(=C\c4ccc(C(=O)O)cc4)c(=O)n32)c1 (configuration not stated) ?
TAAR1 agonist: 35.7; TAAR1 antagonist: 60.3*; core dimer inh: 3.1; NS3 helicase inh: 7.5; rCAG RNA binder: 18.8; TAAR1 nonsel count: 34.0*; TAAR1 antag conf: 53.4*; Ga16 ag counter: 17.1*; TAAR1 ag counter: 20.9

What do the screens show for `COc1cc(/C=N/Nc2nc(Nc3ccccc3)nc(-n3nc(C)cc3C)n2)cc(OC)c1OC`?
TAAR1 agonist: 5.8; TAAR1 antagonist: 64.5*; core dimer inh: 32.0; NS3 helicase inh: -69.3; rCAG RNA binder: 9.6; TAAR1 nonsel count: 24.1*; TAAR1 antag conf: 37.9; Ga16 ag counter: 6.0; TAAR1 ag counter: 7.2

Results for COC(=O)C1CN(CCc2ccccc2)CCS(=O)(=O)N1Cc1ccc(Cl)cc1 (configuration not stated) ?
rCAG RNA binder: 4.5

What do the screens show for `Nc1c(C(=O)N2CCN(c3ccccc3)CC2)nnn1Cc1ccc(Cl)cc1`?
rCAG RNA binder: 4.8

How did CCc1c(-c2cccc(F)c2)ncn1CCc1ccccc1OC do in these assays?
TAAR1 agonist: 6.2; TAAR1 antagonist: -20.4; rCAG RNA binder: -2.8

What do the screens show for `CC1(C(=O)NS(=O)(=O)c2ccc(F)cc2F)CCN1C(=O)CCc1ccccc1` (configuration not stated)?
TAAR1 agonist: 0.5; TAAR1 antagonist: -2.4; rCAG RNA binder: 2.7

How did COCCCNC(=O)C[C@H]1C[C@@]2(C(=O)OC)C(=C[C@H](COCc3ccccc3)O[C@@H]2C)N(Cc2ccco2)C1=O do in these assays?
rCAG RNA binder: 2.8

What do the screens show for `CC(=O)N1CCN(c2ccccc2NC(=O)c2ccc(-c3cccc([N+](=O)[O-])c3)o2)CC1`?
TAAR1 agonist: 10.3; TAAR1 antagonist: 66.4*; core dimer inh: 12.0; NS3 helicase inh: -5.5; rCAG RNA binder: -0.8; TAAR1 nonsel count: 27.5*; TAAR1 antag conf: 49.2*; Ga16 ag counter: 6.8; TAAR1 ag counter: 3.8

Results for CC(C)C(=O)NC(=S)Nc1ccccc1N1CCN(C(=O)c2ccccc2)CC1 ?
TAAR1 agonist: 18.5; TAAR1 antagonist: 77.9*; core dimer inh: 6.2; NS3 helicase inh: 11.1; rCAG RNA binder: 1.2; TAAR1 nonsel count: 38.4*; TAAR1 antag conf: 59.6*; Ga16 ag counter: 13.9*; TAAR1 ag counter: 16.6

Results for Cc1sc(NC(=O)C2CCCCC2C(=O)O)c(C(N)=O)c1-c1ccccc1 (configuration not stated) ?
TAAR1 agonist: 9.2; TAAR1 antagonist: -3.7; core dimer inh: -3.6; NS3 helicase inh: 1.1; rCAG RNA binder: 15.1

Results for COc1ccccc1CCNC(=O)C1CCC(=O)N(Cc2ccccc2OC)C1 (configuration not stated) ?
TAAR1 agonist: 1.6; TAAR1 antagonist: -26.6; core dimer inh: -2.5; NS3 helicase inh: -0.5; rCAG RNA binder: -7.2

Results for COc1ccc(NC(=O)c2ccc(C#N)cc2)cc1NS(=O)(=O)c1ccc(F)cc1 ?
TAAR1 agonist: -0.3; TAAR1 antagonist: 70.5*; core dimer inh: 11.7; NS3 helicase inh: -11.1; rCAG RNA binder: 5.6; TAAR1 nonsel count: 5.5; TAAR1 antag conf: 8.3; Ga16 ag counter: 4.8; TAAR1 ag counter: 4.8

How did O=C(O)c1ccccc1OC(=O)C12CC3CC(CC(C3)C1)C2 do in these assays?
TAAR1 agonist: 1.5; TAAR1 antagonist: -15.1; core dimer inh: -3.1; NS3 helicase inh: -0.4; rCAG RNA binder: 2.5

What do the screens show for `COC(=O)c1ccc2c(=O)n(CCCCCC(=O)N3CCN(c4ccccc4)CC3)c(=O)[nH]c2c1`?
TAAR1 agonist: 24.3; TAAR1 antagonist: 74.2*; core dimer inh: -1.7; NS3 helicase inh: 26.9; rCAG RNA binder: -2.8; TAAR1 nonsel count: 58.4*; TAAR1 antag conf: 72.0*; Ga16 ag counter: 14.2*; TAAR1 ag counter: 22.5

What do the screens show for `CCOC(=O)[C@@]12CCCC=C1N(CCc1ccc(Cl)cc1)C(=O)[C@H]2CC(=O)N1CCN(C(=O)c2ccco2)CC1`?
rCAG RNA binder: 7.9

Results for COc1ccc(-n2c(Cc3cccs3)nnc2SCC(=O)Nc2ccc(OCc3ccccc3)cc2)cc1 ?
rCAG RNA binder: 12.0
